Reference: ChEMBL document CHEMBL4011639, “Discovery of Novel Nucleotide Prodrugs with Improved Potency Against HCV Variants Carrying NS5B S282T Mutation” (J Med Chem, 2017)

How the values were obtained:
[1] = Inhibition of wild type NS5B in HCV genotype 1b replicon expressed in human HuH7 cells after 72 hrs by bright Glo-luciferase reporter gene assay; assay type: cell-based, Hepatitis C virus subtype 1b; conditions: Hepatitis C virus, Huh-7, 72 h
How it was run: (§1)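 Huh7 cells carrying HCV genotype 1b replicon, 8000 per well, in duplicate 3-fold dilution series with 0.5% DMSO final; 72 h at 37 °C, 5% CO2. Viability read by Cell Titer-Fluor fluorescence after 5 min; replicon inhibition read by Bright-Glo luciferase luminescence in the same wells. EC50 and CC50 come from curve fitting.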

[2] = tested on: Huh-7; experiment: Cytotoxicity against human HuH7 cells assessed as reduction in cell viability up to 100 uM after 72 hrs by Cell Titer-Fluor Cell assay; assay type: cell-based; conditions: huh-7, 72 h; how it was run: as §1
[3] = tested on: Hepatitis C virus subtype 1b; experiment: Ratio of EC50 for HCV genotype 1b replicon NS5B S282T mutant to EC50 for wild type HCV genotype 1b replicon NS5B
How it was run: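 Huh7 cells carrying wild-type or S282T mutant HCV genotype 1b replicon, 8000 cells per well, exposed to 3-fold compound dilution series (0.5% DMSO final, duplicates) for 72 h at 37 °C, 5% CO2. Replicon activity read by Bright-Glo luciferase luminescence. EC50 averaged from duplicate determinations; ratio taken as S282T EC50 over wild-type EC50.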

[4] = Half life in human plasma […] by LC/MS/MS analysis; assay type: ADME, cell-free
How it was run: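 Pooled human plasma adjusted to pH 7.4 and prewarmed, then spiked to 2 μM final from a 200 μM DMSO working solution, in duplicate. Sampled at 0, 10, 30, 60 and 120 min and quenched with acetonitrile containing tolbutamide and buspirone. LC/MS/MS (MRM) peak area ratios; ke from linear regression of the initial linear phase, t1/2 = ln2/ke.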

[5] = Half life in human liver S9 fraction at 10 uM by LC/MS/MS analysis; assay type: ADME
How it was run: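 Compound at 10 μM working solution (1% DMSO, 5% MeOH in 100 mM Tris) incubated at 37 °C with human liver S9 at 1 mg protein/mL final. Reactions stopped with cold acetonitrile containing tolbutamide internal standard at 0, 5, 10, 20, 30 and 60 min. Parent measured by LC/MS/MS (MRM) as analyte/IS peak area ratio, given as percent remaining versus 0 min; half-life fitted.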

SMILES	EC50 [1]	Activity [2]	Ratio EC50 [3]	half-life [4]	half-life at 10 µM [5]
CC(C)OC(=O)[C@H](C)N[P@](=O)(OC[C@H]1O[C@@H](n2ccc(NC(=O)Cc3ccccc3)nc2=O)[C@](C)(F)[C@@H]1O)Oc1ccccc1	1.32 µM	Non-Toxic			
CC(C)OC(=O)[C@H](C)N[P@](=O)(OC[C@H]1O[C@@H](n2ccc(NC(=O)OC3CCCCC3)nc2=O)[C@](C)(F)[C@@H]1O)Oc1ccccc1	> 10 µM	Non-Toxic			
CC(C)OC(=O)[C@H](C)N[P@](=O)(OC[C@H]1O[C@@H](n2ccc(NC(=O)C3CCCCC3)nc2=O)[C@](C)(F)[C@@H]1O)Oc1ccccc1	4.2 µM	Non-Toxic			
COc1ccc(C(=O)Nc2ccn([C@@H]3O[C@H](CO[P@@](=O)(N[C@@H](C)C(=O)OC(C)C)Oc4ccccc4)[C@@H](O)[C@@]3(C)F)c(=O)n2)cc1	> 10 µM	Non-Toxic			
CC(=O)Nc1ccn([C@@H]2O[C@H](CO[P@@](=O)(N[C@@H](C)C(=O)OC(C)C)Oc3ccccc3)[C@@H](O)[C@@]2(C)F)c(=O)n1	1.04 µM	Non-Toxic			
CC(C)OC(=O)[C@H](C)N[P@](=O)(OC[C@H]1O[C@@H](n2ccc(NC(=O)C(C)(C)Oc3ccc(Cl)cc3)nc2=O)[C@](C)(F)[C@@H]1O)Oc1ccccc1	4.02 µM	Non-Toxic			
CCCOC(=O)Nc1ccn([C@@H]2O[C@H](CO[P@@](=O)(N[C@@H](C)C(=O)OC(C)C)Oc3ccccc3)[C@@H](O)[C@@]2(C)F)c(=O)n1	6.01 µM	Non-Toxic			
CC(C)OC(=O)[C@H](C)N[P@](=O)(OC[C@H]1O[C@@H](n2ccc(NC(=O)/C=C/c3ccccc3)nc2=O)[C@](C)(F)[C@@H]1O)Oc1ccccc1	4.08 µM	Non-Toxic			
CCC(CC)C(=O)Nc1ccn([C@@H]2O[C@H](CO[P@@](=O)(N[C@@H](C)C(=O)OC(C)C)Oc3ccccc3)[C@@H](O)[C@@]2(C)F)c(=O)n1	> 10 µM	Non-Toxic			
CC(C)OC(=O)Nc1ccn([C@@H]2O[C@H](CO[P@@](=O)(N[C@@H](C)C(=O)OC(C)C)Oc3ccccc3)[C@@H](O)[C@@]2(C)F)c(=O)n1	3.87 µM	Non-Toxic			
CCCCCCOC(=O)Nc1ccn([C@@H]2O[C@H](CO[P@@](=O)(N[C@@H](C)C(=O)OC(C)C)Oc3ccccc3)[C@@H](O)[C@@]2(C)F)c(=O)n1	> 10 µM	Non-Toxic			
CCCC(CCC)C(=O)Nc1ccn([C@@H]2O[C@H](CO[P@@](=O)(N[C@@H](C)C(=O)OC(C)C)Oc3ccccc3)[C@@H](O)[C@@]2(C)F)c(=O)n1	1.64 µM	Non-Toxic			
CCC(=O)Nc1ccn([C@@H]2O[C@H](CO[P@@](=O)(N[C@@H](C)C(=O)OC(C)C)Oc3ccccc3)[C@@H](O)[C@@]2(C)F)c(=O)n1	1.48 µM	Non-Toxic			
CC(C)OC(=O)[C@H](C)N[P@](=O)(OC[C@H]1O[C@@H](n2ccc(NC(=O)c3ccccc3)nc2=O)[C@](C)(F)[C@@H]1O)Oc1ccccc1	1.99 µM	Non-Toxic			
CCCCCOC(=O)Nc1ccn([C@@H]2O[C@H](CO[P@@](=O)(N[C@@H](C)C(=O)OC(C)C)Oc3ccccc3)[C@@H](O)[C@@]2(C)F)c(=O)n1	> 10 µM	Non-Toxic			
CC(C)COC(=O)Nc1ccn([C@@H]2O[C@H](CO[P@@](=O)(N[C@@H](C)C(=O)OC(C)C)Oc3ccccc3)[C@@H](O)[C@@]2(C)F)c(=O)n1	> 10 µM	Non-Toxic			

SMILES	EC50 [1]	Activity [2]	Ratio EC50 [3]	half-life [4]	half-life at 10 µM [5]
CC(C)OC(=O)[C@H](C)N[P@](=O)(OC[C@H]1O[C@@H](n2ccc(NC(=O)C3CC3)nc2=O)[C@](C)(F)[C@@H]1O)Oc1ccccc1	2.25 µM	Non-Toxic			
CC(C)OC(=O)[C@H](C)N[P@](=O)(OC[C@H]1O[C@@H](n2ccc(NC(=O)OCc3ccccc3)nc2=O)[C@](C)(F)[C@@H]1O)Oc1ccccc1	> 10 µM	Non-Toxic			
CCC(CC)OC(=O)Nc1ccn([C@@H]2O[C@H](CO[P@@](=O)(N[C@@H](C)C(=O)OC(C)C)Oc3ccccc3)[C@@H](O)[C@@]2(C)F)c(=O)n1	> 10 µM	Non-Toxic			
CC(C)OC(=O)[C@H](C)N[P@](=O)(OC[C@H]1O[C@@H](n2ccc(NC(=O)CCc3ccccc3)nc2=O)[C@](C)(F)[C@@H]1O)Oc1ccccc1	1.47 µM	Non-Toxic			
CCOC(=O)Nc1ccn([C@@H]2O[C@H](CO[P@@](=O)(N[C@@H](C)C(=O)OC(C)C)Oc3ccccc3)[C@@H](O)[C@@]2(C)F)c(=O)n1	8.36 µM	Non-Toxic			
CC(C)C(=O)OC[C@H]1O[C@@H](n2ccc(N)nc2=O)[C@](C)(F)[C@@H]1OC(=O)C(C)C [MERICITABINE]	1.11 µM	Non-Toxic			
CC(C)OC(=O)[C@H](C)N[P@](=O)(OC[C@H]1O[C@@H](n2ccc(=O)[nH]c2=O)[C@](C)(F)[C@@H]1O)Oc1ccccc1 [SOFOSBUVIR]	0.15 µM	Non-Toxic	8.1	> 3.85 h	0.802 h
CC(C)OC(=O)[C@H](C)N[P@](=O)(OC[C@H]1O[C@@H](n2ccc(N)nc2=O)[C@](C)(F)[C@@H]1O)Oc1ccccc1	0.66 µM	Non-Toxic	4.1	> 3.85 h	1.78 h
CCCCOC(=O)Nc1ccn([C@@H]2O[C@H](CO[P@@](=O)(N[C@@H](C)C(=O)OC(C)C)Oc3ccccc3)[C@@H](O)[C@@]2(C)F)c(=O)n1	2.61 µM	Non-Toxic			
CC(C)OC(=O)[C@H](C)N[P@](=O)(OC[C@H]1O[C@@H](n2ccc(NC(=O)c3ccc(Cl)cc3)nc2=O)[C@](C)(F)[C@@H]1O)Oc1ccccc1	1.92 µM	Non-Toxic			
CCCCCC(=O)Nc1ccn([C@@H]2O[C@H](CO[P@@](=O)(N[C@@H](C)C(=O)OC(C)C)Oc3ccccc3)[C@@H](O)[C@@]2(C)F)c(=O)n1	0.25 µM	Non-Toxic			
CC(C)CCC(=O)Nc1ccn([C@@H]2O[C@H](CO[P@@](=O)(N[C@@H](C)C(=O)OC(C)C)Oc3ccccc3)[C@@H](O)[C@@]2(C)F)c(=O)n1	0.67 µM	Non-Toxic			
CC(C)OC(=O)[C@H](C)N[P@](=O)(OC[C@H]1O[C@@H](n2ccc(NC(=O)C3CCC3)nc2=O)[C@](C)(F)[C@@H]1O)Oc1ccccc1	0.19 µM	Non-Toxic			
CCCCC(=O)Nc1ccn([C@@H]2O[C@H](CO[P@@](=O)(N[C@@H](C)C(=O)OC(C)C)Oc3ccccc3)[C@@H](O)[C@@]2(C)F)c(=O)n1	0.19 µM	Non-Toxic			
CC(C)OC(=O)[C@H](C)N[P@](=O)(OC[C@H]1O[C@@H](n2ccc(NC(=O)C(C)C)nc2=O)[C@](C)(F)[C@@H]1O)Oc1ccccc1	2.2 µM	Non-Toxic			
